Measured values published in ChEMBL document CHEMBL2163342, “[18F](R)-5-chloro-1-(1-cyclopropyl-2-methoxyethyl)-3-(4-(2-fluoroethoxy)-2,5-dimethyl phenylamino)pyrazin-2(1H)-one: introduction of N3-phenylpyrazinones as potential CRF-R1 PET imaging agents” (Bioorg Med Chem Lett, 2012).

Experiments:
[1] = Octanol-phosphate buffer partition coefficient, log D of the compound at pH 7.4 by shake flask method; assay type: physicochemical
Outline: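 Shake-flask method. Octanol and 25 mM phosphate buffer (pH ~7.4) mixed and allowed to saturate overnight. Compound (1.0 mg in 1 mL octanol) added to 50 mL octanol-saturated buffer, shaken intensely 30–40 min, then layers left to separate. Each layer analysed twice by HPLC.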

[2] = biological target: T1, Corticotropin-releasing factor receptor 1 (Rattus norvegicus, UniProt P35353); experiment: Displacement of [125I]-o-CRF from CRFR1 in rat frontal cortex after 2 hrs by gamma counter; assay type: tissue-based
T1 sequence (P35353 whole entry): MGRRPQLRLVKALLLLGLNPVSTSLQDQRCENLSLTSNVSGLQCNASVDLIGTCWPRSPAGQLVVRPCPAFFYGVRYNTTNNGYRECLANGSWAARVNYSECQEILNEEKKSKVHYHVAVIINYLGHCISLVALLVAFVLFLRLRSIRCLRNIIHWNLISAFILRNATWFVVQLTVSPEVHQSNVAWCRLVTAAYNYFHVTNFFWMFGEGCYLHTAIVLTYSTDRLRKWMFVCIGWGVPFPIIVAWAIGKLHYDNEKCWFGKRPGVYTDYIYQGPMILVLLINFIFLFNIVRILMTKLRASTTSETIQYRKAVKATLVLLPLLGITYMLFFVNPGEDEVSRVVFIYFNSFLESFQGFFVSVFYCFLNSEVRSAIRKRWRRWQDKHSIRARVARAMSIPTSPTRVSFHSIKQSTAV
Outline: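 Rat frontal cortex homogenate (25 µg/well), prepared in 50 mM HEPES pH 7.0, 10 mM MgCl2, 2 mM EGTA, protease inhibitors, 0.005% Triton X-100, bacitracin, 0.1% ovalbumin. Incubated with 150 pM [125I]-o-CRF and compounds for 2 h at 21 °C. Separated by rapid filtration on PEI-pretreated glass fiber filters, washed with ice-cold PBS/0.01% Triton X-100. Specific binding inhibition gives Ki.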

[3] = biological target: T2, Corticotropin-releasing factor receptor 1 (Homo sapiens, UniProt P34998); experiment: Binding affinity to CRFR1 by autoradiography
T2 sequence (P34998 whole entry): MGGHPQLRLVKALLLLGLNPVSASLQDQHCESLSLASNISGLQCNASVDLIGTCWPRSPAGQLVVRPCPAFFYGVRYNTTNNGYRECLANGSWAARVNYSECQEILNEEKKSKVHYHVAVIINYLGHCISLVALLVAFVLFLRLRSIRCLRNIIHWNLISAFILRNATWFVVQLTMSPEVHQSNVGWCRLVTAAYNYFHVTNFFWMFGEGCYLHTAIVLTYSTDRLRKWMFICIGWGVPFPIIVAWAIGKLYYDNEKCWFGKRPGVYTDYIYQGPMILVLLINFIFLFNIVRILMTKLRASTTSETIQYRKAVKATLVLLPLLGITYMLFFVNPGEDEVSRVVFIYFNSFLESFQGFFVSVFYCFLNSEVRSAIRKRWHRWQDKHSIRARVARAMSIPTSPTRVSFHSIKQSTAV
Outline: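 In vitro autoradiography on fresh 20 µm sagittal brain sections from adult male Sprague–Dawley rats. Sections preincubated 10 min in 50 mM HEPES, 10 mM MgCl2, EGTA, pH 7.4, then incubated with 1.3 nM [18F] radioligand at 22–24 °C for 40 min. Washed 2 min in ice-cold PBS, pH 7.4.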

Liver microsomes [4] = experiment: Drug metabolism in rat liver microsomes assessed as compound depletion per mg of protein at 3 uM; assay type: ADME, Microsome
Outline: (§1)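 Liver microsomes (1 mg/ml protein) incubated with 3 µM compound and 1.3 mM NADPH at 37 °C in 100 mM sodium phosphate buffer, pH 7.4. Final solvent 0.015% DMSO, 0.985% acetonitrile. Stopped at 0 and 10 min, compound measured by LC/MS/MS. Reported as depletion rate, pmol/min/mg protein.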

Liver microsomes [5] = experiment: Drug metabolism in human liver microsomes assessed as compound depletion per mg of protein at 3 uM; assay type: ADME, Microsome; outline: as §1
[6] = Metabolic stability in baboon plasma assessed as compound remaining after 9 and 13 mins; assay type: ADME, cell-free; details: papio anubis, read-out: Stability
Lung = experiment: Drug uptake in rat lung measured at 15 and 60 mins; assay type: ADME, tissue-based; details: in vivo, 1 h
Outline: (§2)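 Whole-body biodistribution of the [18F]-labelled radioligand in rats, formulated in 10% EtOH/saline. Tissues sampled at 15 and 60 min post-dose. Activity expressed as average % injected dose per gram.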

Brain [7] = experiment: Drug uptake in rat brain after 10 to 30 mins by microPET analysis; assay type: ADME, tissue-based; details: in vivo
Outline: (§3)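 In vivo microPET imaging of rat head and neck after dosing with the [18F] radioligand. Brain uptake followed from the first 10 min through 30 min on sagittal images. Skull bone uptake checked for defluorination.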

Spleen = experiment: Drug uptake in rat spleen measured at 15 and 60 mins; assay type: ADME, tissue-based; details: in vivo, 1 h; outline: as §2
Muscle tissue = experiment: Drug uptake in rat muscle measured at 15 and 60 mins; assay type: ADME, tissue-based; details: in vivo, 1 h; outline: as §2
Heart = experiment: Drug uptake in rat heart measured at 15 and 60 mins; assay type: ADME, tissue-based; details: in vivo, 1 h; outline: as §2
Kidney = experiment: Drug uptake in rat kidney measured at 15 and 60 mins; assay type: ADME, tissue-based; details: in vivo, 1 h; outline: as §2
Liver = experiment: Drug uptake in rat liver measured at 15 and 60 mins; assay type: ADME, tissue-based; details: in vivo, 1 h; outline: as §2
Brain [8] = experiment: Drug uptake in rat brain measured at 15 and 60 mins; assay type: ADME, tissue-based; details: in vivo, 1 h; outline: as §2
Brain [9] = experiment: Drug uptake in rat brain up to 10 mins by microPET analysis; assay type: ADME, tissue-based; details: in vivo; outline: as §3
[10] = Drug uptake in rat tibia measured at 15 and 60 mins; assay type: ADME, tissue-based; details: in vivo, 1 h; outline: as §2
Blood = experiment: Drug uptake in rat blood measured at 15 and 60 mins; assay type: ADME, tissue-based; details: 1 h; outline: as §2
Intestine = experiment: Drug uptake in rat small intestine measured at 15 and 60 mins; assay type: ADME, tissue-based; details: in vivo, 1 h; outline: as §2
[11] = Unbound fraction in rat plasma after 3 hrs by equilibrium dialysis method; assay type: ADME, cell-free
Outline: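 Equilibrium dialysis of rat plasma spiked with compound against isotonic phosphate buffer, 3 h at 37 °C. Buffer and plasma concentrations measured by LC/MS/MS. Unbound fraction taken as the buffer/plasma concentration ratio.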

[12] = biological target: T3, Corticotropin-releasing factor receptor 1 (Rattus norvegicus) (UniProt P35353); experiment: Binding affinity to CRFR1 in Sprague-Dawley rat neocortex at 1.3 nM after 40 mins by autoradiography; details: tested as the 18F-labelled form
T3 sequence (whole entry): T1 sequence (P35353 whole entry)
Outline: (§4)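 Fresh 20 µm-thick sagittal brain sections from adult male Sprague–Dawley rats. Sections were preincubated 10 min in 50 mM HEPES, 10 mM MgCl₂, […], pH 7.4, then incubated 40 min at 22–24 °C with 1.3 nM [¹⁸F]-radioligand (1.3 mCi/mL) in the same buffer. Slides were washed 2 min in ice-cold PBS (pH 7.4) and imaged by in vitro autoradiography.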

[13] = biological target: T3, Corticotropin-releasing factor receptor 1 (Rattus norvegicus); experiment: Binding affinity to CRFR1 in Sprague-Dawley rat cerebellum at 1.3 nM after 40 mins by autoradiography; details: tested as the 18F-labelled form; outline: as §4

logD [1] | IC50 [2] | Drug metabolism (Liver microsomes [4]) | Drug metabolism (Liver microsomes [5]) | SMILES | other results
3.1 | 5.4 nM |  |  | COCC(COC)n1cc(Cl)nc(Nc2c(Cl)cc(OCF)cc2Cl)c1=O | 
3.1 | 4.1 nM |  |  | COC[C@@H](C1CC1)n1cc(Cl)nc(Nc2cc(C)c(OCF)cc2C)c1=O | 
 |  |  |  | COCCN(CCOC)c1nc(C)nc2c(-c3ccc([76Br])cc3Cl)c(C)nn12 | Ki [3]: 2 nM
3.1 | 210 nM | 0.12 pmol/min | 0.07 pmol/min | COCC(COC)n1cc(Cl)nc(Nc2c(Cl)cc(OCCF)cc2Cl)c1=O | 
 |  |  |  | COCCN(CCO[11CH3])Cc1cc(C)nc2c(-c3ccc(Cl)cc3Cl)c(C)nn12 [[11C]DMP-696] | remaining at 13 min [6]: 50%; Ki [3]: 1.7 nM
3.4 | 0.88 nM | 0.19 pmol/min | 0.06 pmol/min | COC[C@@H](C)n1cc(Cl)nc(Nc2cc(C)c(OC)cc2C)c1=O | 
 |  |  |  | COC[C@@H](C1CC1)n1cc(Cl)nc(Nc2cc(C)c(OCC[18F])cc2C)c1=O | Drug uptake (Lung): Active; Drug uptake (Brain [7]): Not Active; Drug uptake (Spleen): Active; Drug uptake (Muscle tissue): Active; Drug uptake (Heart): Active; Drug uptake (Kidney): Active; Drug uptake (Liver): Active; Drug uptake (Brain [8]): Active; Drug uptake (Brain [9]): Active; Drug uptake [10]: Active; Drug uptake (Blood): Active; Drug uptake (Intestine): Active
 |  | 0.23 pmol/min | 0.17 pmol/min | COC[C@@H](C1CC1)n1cc(Cl)nc(Nc2cc(C)c(OC)cc2C)c1=O | 
2.9 | 4.3 nM | 0.26 pmol/min | 0.22 pmol/min | COCC(COC)n1cc(Br)nc(Nc2c(C)cc(OCF)cc2C)c1=O | fraction unbound at 3 h [11]: 0.03
3.8 | 0.68 nM | 0.14 pmol/min | 0.07 pmol/min | COCC(COC)n1cc(Br)nc(Nc2cc(C)c(OC)cc2C)c1=O | 
 |  |  |  | CCCN(CCC)c1cc(C)nc2c(-c3ccc(N(C)[11CH3])nc3)c(C)nn12 | remaining at 13 min [6]: 50%; Ki [3]: 1.7 nM
3.4 | 5 nM | 0.17 pmol/min | 0.03 pmol/min | COCC(COC)n1cc(Cl)nc(Nc2c(Cl)cc(OC)cc2Cl)c1=O | 
2.8 | 7.8 nM |  |  | COCC(COC)n1cc(Br)nc(Nc2c(C)cc(OC)cc2C)c1=O | fraction unbound at 3 h [11]: 0.03
 |  |  |  | CCC(COC)n1nnc2c(Nc3ccc(O[11CH3])cc3C)nc(C)cc21 (centres undefined) | Ki [3]: 1.7 nM
3.7 | 2.4 nM | 0.12 pmol/min | 0.07 pmol/min | COC[C@@H](C1CC1)n1cc(Cl)nc(Nc2cc(C)c(OCCF)cc2C)c1=O | Activity [12]: 18%; Activity [13]: 19%
